Source: the M2OR odorant receptor database

Key:
Settings in all cases: stereoisomer not certain
UniProt Q8VF52 = biological target: T1, UniProt Q8VF52
T1 sequence (whole entry): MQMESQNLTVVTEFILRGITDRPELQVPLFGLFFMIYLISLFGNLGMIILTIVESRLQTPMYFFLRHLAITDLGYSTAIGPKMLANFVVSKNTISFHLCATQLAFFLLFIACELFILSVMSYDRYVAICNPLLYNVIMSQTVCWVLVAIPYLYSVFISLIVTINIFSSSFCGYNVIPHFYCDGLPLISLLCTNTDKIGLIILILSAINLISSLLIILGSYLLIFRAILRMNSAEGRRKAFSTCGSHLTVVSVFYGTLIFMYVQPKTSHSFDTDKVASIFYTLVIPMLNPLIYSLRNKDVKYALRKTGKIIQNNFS
Method in brief: (§1)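 Whether a receptor–molecule pair is responsive (active) rests on the original authors' judgment that its measured signal was statistically different from baseline. Pairs without that judgment are non-responsive (inactive). Sources used varied assay methods, commonly transient luciferase assays in mammalian cell lines.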

UniProt Q8VFM8 = biological target: T2, UniProt Q8VFM8
T2 sequence (whole entry): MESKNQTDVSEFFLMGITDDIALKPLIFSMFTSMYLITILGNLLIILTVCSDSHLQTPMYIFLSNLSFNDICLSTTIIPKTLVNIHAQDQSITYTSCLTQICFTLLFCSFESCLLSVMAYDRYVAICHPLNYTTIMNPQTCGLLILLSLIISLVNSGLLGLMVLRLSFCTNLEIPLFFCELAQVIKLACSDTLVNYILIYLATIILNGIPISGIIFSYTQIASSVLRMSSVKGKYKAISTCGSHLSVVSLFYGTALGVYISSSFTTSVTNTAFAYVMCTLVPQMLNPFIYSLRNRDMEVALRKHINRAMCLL
Method in brief: as §1

UniProt Q8VFP5 = biological target: T3, UniProt Q8VFP5
T3 sequence (whole entry): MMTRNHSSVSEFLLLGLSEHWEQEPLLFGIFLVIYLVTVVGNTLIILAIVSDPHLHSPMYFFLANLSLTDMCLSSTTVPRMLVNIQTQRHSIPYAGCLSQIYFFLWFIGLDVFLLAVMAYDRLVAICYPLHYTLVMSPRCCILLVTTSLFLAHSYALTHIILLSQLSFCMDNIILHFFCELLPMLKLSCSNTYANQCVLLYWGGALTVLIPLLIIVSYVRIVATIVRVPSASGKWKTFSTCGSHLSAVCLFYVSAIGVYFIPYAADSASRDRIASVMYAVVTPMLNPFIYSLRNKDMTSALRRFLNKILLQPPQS
Method in brief: as §1

UniProt Q8VG01 = biological target: T4, UniProt Q8VG01
T4 sequence (whole entry): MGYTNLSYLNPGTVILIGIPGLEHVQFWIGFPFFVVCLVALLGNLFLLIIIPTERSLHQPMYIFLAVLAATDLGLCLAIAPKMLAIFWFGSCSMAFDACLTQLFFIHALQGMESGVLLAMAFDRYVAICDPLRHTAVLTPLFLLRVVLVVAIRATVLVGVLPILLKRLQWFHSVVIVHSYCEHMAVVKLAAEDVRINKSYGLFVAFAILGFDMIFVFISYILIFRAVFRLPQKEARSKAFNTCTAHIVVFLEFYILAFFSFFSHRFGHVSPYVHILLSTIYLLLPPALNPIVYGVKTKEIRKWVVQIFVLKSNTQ
Method in brief: as §1

UniProt Q8VG27 = biological target: T5, UniProt Q8VG27
T5 sequence (whole entry): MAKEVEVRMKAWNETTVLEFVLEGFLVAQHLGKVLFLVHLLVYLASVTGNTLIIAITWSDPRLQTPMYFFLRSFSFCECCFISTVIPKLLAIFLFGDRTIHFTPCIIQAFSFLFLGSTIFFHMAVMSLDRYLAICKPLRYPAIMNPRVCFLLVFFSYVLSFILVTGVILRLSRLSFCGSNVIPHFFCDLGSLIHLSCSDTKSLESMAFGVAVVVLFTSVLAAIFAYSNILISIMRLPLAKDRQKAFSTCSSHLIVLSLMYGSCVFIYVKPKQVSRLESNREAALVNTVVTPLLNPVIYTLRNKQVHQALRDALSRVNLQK
Method in brief: as §1

UniProt Q8VG53 = biological target: T6, UniProt Q8VG53
T6 sequence (whole entry): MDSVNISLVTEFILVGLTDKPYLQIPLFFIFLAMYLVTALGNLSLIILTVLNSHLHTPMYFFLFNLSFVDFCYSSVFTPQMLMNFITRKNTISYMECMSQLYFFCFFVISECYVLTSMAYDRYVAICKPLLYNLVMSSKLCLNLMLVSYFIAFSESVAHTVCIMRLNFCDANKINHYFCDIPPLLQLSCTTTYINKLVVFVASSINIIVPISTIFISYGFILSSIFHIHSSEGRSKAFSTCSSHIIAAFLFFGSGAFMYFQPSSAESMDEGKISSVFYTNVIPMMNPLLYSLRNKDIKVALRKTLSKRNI
Method in brief: as §1

UniProt Q8VG64 = biological target: T7, UniProt Q8VG64
T7 sequence (whole entry): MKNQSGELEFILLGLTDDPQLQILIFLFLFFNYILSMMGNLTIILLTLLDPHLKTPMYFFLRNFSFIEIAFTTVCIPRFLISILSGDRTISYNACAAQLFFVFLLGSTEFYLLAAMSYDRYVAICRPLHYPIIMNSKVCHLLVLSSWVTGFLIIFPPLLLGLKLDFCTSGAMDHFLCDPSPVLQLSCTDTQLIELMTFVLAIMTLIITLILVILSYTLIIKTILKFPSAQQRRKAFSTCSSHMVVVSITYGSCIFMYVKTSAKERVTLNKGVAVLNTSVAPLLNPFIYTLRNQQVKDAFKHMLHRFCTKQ
Method in brief: as §1

UniProt Q8VGB9 = biological target: T8, UniProt Q8VGB9
T8 sequence (whole entry): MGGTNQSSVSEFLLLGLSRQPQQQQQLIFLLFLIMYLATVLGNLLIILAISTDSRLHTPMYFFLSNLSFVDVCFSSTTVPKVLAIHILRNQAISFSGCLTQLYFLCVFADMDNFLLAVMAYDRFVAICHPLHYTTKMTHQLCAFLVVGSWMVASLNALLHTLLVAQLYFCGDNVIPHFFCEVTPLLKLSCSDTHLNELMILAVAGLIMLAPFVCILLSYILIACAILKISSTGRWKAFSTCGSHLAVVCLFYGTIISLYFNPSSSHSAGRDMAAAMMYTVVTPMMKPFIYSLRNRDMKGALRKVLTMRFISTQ
Method in brief: as §1

UniProt Q8VGC6 = biological target: T9, UniProt Q8VGC6
T9 sequence (whole entry): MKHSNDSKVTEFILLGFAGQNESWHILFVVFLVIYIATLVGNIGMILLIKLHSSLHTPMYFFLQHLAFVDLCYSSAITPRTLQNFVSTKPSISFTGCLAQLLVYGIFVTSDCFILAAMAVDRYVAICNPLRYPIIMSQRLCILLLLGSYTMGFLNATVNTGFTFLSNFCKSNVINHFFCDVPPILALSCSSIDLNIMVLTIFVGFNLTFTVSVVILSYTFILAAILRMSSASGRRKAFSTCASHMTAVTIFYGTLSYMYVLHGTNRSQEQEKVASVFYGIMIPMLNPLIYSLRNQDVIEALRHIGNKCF
Method in brief: as §1

UniProt Q8VGJ3 = biological target: T10, UniProt Q8VGJ3
T10 sequence (whole entry): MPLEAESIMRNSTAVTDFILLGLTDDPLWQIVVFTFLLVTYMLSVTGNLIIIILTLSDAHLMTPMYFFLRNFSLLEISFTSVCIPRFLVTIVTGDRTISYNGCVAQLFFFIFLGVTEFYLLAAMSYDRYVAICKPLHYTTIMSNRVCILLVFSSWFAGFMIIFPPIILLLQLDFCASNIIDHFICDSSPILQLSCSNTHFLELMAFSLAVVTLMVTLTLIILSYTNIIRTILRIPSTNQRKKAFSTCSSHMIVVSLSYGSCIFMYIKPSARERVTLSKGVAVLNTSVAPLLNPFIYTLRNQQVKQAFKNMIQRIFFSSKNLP
Method in brief: as §1

Measured: odorant receptor agonist call;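 also: active if original authors judged signal statistically different from baseline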

O=Cc1ccc2c(c1)OCO2
inactive: UniProt Q8VF52 | UniProt Q8VFM8 | UniProt Q8VFP5 | UniProt Q8VG01 | UniProt Q8VG27 | UniProt Q8VG53 | UniProt Q8VG64 | UniProt Q8VGB9 | UniProt Q8VGC6 | UniProt Q8VGJ3

COc1ccc(C=O)cc1
inactive: UniProt Q8VF52 | UniProt Q8VFM8 | UniProt Q8VFP5 | UniProt Q8VG01 | UniProt Q8VG27 | UniProt Q8VG53 | UniProt Q8VG64 | UniProt Q8VGB9 | UniProt Q8VGC6 | UniProt Q8VGJ3

OCc1ccc2c(c1)OCO2
inactive: UniProt Q8VF52 | UniProt Q8VFM8 | UniProt Q8VFP5 | UniProt Q8VG01 | UniProt Q8VG27 | UniProt Q8VG53 | UniProt Q8VG64 | UniProt Q8VGB9 | UniProt Q8VGC6 | UniProt Q8VGJ3

Oc1ccccc1Br
inactive: UniProt Q8VF52 | UniProt Q8VFM8 | UniProt Q8VFP5 | UniProt Q8VG01 | UniProt Q8VG27 | UniProt Q8VG53 | UniProt Q8VG64 | UniProt Q8VGB9 | UniProt Q8VGC6 | UniProt Q8VGJ3
